Data published in ChEMBL document CHEMBL5104191, “Identification of Novel 2,4,5-Trisubstituted Pyrimidines as Potent Dual Inhibitors of Plasmodial PfGSK3/PfPK6 with Activity against Blood Stage Parasites In Vitro” (J Med Chem, 2022).

Assays:
[1] = Inhibition of Plasmodium falciparum PK6 measured after 2 hrs by luciferin-based luminescence assay
Plasmodium falciparum [2] = assay: Antiplasmodial activity against Plasmodium falciparum 3D7 infected in human erythrocytes assessed as reduction in parasite growth incubated for 72 hrs by SYBR green I fluorescence based assay; type: functional, organism-based; conditions: 3D7, 72 h
In short: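 P. falciparum 3D7 synchronized by sorbitol at ring stage, set to 2% parasitemia and 2% hematocrit. Compounds dosed at 0–5 μM as 2-fold dilutions in triplicate. Controls were quinacrine 500 nM and 0.5% DMSO. Incubation 72 h at 37 °C in 3% O2/5% CO2/92% N2, then SYBR Green I lysis for 24 h in the dark. Fluorescence ex 485/em 535; normalized to controls; EC50 from dose–response fit.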

HepG2 = assay: Cytotoxicity against human HepG2 cells assessed as reduction in cell viability at 2 uM measured after 48 hrs by cell titre glo luminescence assay; type: toxicity, cell-based; conditions: hepg2, 48 h
In short: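 HepG2 cells in DMEM with 10% FBS, seeded at 4000 cells/well and incubated overnight at 37 °C, 5% CO2. Compound added in quadruplicate with constant DMSO, then 48 h incubation. Viability by CellTiter-Glo luminescence, reported as % viable cells; average of two experiments in quadruplicate.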

Plasmodium falciparum [3] = assay: Antiplasmodial activity against blood stage plasmodium falciparum assessed as inhibition of parasite growth; type: functional, organism-based
Plasmodium falciparum [4] = assay: Inhibition of Plasmodium falciparum PK6 at 1 uM measured after 2 hrs by luciferin-based luminescence assay relative to control; values are per cent of control
[5] = target: T1, Glycogen synthase kinase 3 (Plasmodium falciparum (isolate 3D7)) (UniProt O77344); assay: Inhibition of Plasmodium falciparum GSK3 at 1 uM measured after 2 hrs by luciferin-based luminescence assay relative to control; values are per cent of control
T1 sequence (whole entry): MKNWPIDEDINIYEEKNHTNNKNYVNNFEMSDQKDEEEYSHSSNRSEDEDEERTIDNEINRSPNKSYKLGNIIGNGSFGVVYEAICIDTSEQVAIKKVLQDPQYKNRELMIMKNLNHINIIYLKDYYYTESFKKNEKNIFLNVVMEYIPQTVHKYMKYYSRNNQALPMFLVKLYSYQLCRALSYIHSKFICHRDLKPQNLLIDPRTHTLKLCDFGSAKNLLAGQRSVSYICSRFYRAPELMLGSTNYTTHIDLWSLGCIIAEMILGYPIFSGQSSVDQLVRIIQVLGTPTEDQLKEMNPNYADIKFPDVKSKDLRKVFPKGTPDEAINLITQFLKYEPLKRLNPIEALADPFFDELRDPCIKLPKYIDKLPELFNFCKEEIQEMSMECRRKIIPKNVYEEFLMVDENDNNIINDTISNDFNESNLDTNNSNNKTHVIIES

[6] = Kinetic solubility of the compound in PBS buffer at pH 7.4; type: physicochemical
[7] = Inhibition of Plasmodium falciparum PKG incubated for 30 mins […]

With `COc1cnc(Nc2ccc(C(=O)N3CCC(N4CCCC4)CC3)cc2)nc1-c1cc2ccccc2s1` the IC50 [1] was 294 nM.

With `Cc1cnc(Nc2ccc(C(=O)N3CCC(N4CCCC4)CC3)cc2)nc1-c1ccc(Cl)s1` the EC50 (Plasmodium falciparum [2]) was 576 nM, the cell viability remaining (HepG2) was 65% and the IC50 [1] was 14 nM.

In the case of `O=C(c1ccc(Nc2nccc(-c3ccc4ccccc4c3)n2)cc1)N1CCC(N2CCCC2)CC1`, the EC50 (Plasmodium falciparum [2]) is reported as 541 nM, the cell viability remaining (HepG2) is reported as 82% and the IC50 [1] is reported as 359 nM.

Compound `CC(C)n1cnc2c(NCc3ccccc3)nc(NCCO)nc21` has an IC50 (Plasmodium falciparum [3]) of 130000 nM.

Compound `COC(=O)c1ccc(Nc2nccc(-c3cc4ccccc4s3)n2)cc1` has a residual activity (Plasmodium falciparum [4]) of 78% and a residual activity [5] of 71%.

`c1ccc(Nc2nccc(-c3cc4ccccc4s3)n2)cc1` showed a residual activity [5] of 100%.

In the case of `Cc1ccc(-c2nc(Nc3ccc(C(=O)N4CCC(N5CCCC5)CC4)cc3)ncc2C)s1`, the IC50 [1] is reported as 28 nM.

Work on `Cc1ccc(-c2nc(Nc3ccc(C(=O)NCCCN4CCOCC4)cc3)ncc2Cl)s1` yielded an EC50 (Plasmodium falciparum [2]) of 2600 nM, a cell viability remaining (HepG2) of 54% and an IC50 [1] of 16 nM.

For `O=C(c1ccc(Nc2nccc(-c3ccc(-c4ccccc4)s3)n2)cc1)N1CCC(N2CCCC2)CC1`, the IC50 [1] was 415 nM.

In the case of `Cn1cc(-c2ccnc(Nc3ccc(C(=O)N4CCC(N5CCCC5)CC4)cc3)n2)cn1`, the IC50 [1] is reported as 645 nM.

With `c1ccc(CNc2nccc(-c3cc4ccccc4s3)n2)cc1` the residual activity [5] was 100%.

`CN1CCC(NC(=O)c2ccc(Nc3nccc(-c4cc5ccccc5s4)n3)cc2)CC1` gave an IC50 [1] of 340 nM.

With `O=C(c1ccc(Nc2nccc(-c3cc4ccccc4s3)n2)cc1)N1CCNCC1` the IC50 [1] was 398 nM.

`O=C(NC1CC1)c1ccc(Nc2nccc(-c3cc4ccccc4s3)n2)cc1` showed an IC50 [1] of 407 nM.

In the case of `Cc1ccc(-c2nc(Nc3ccc(C(=O)N4CCC(N5CCCC5)CC4)cc3)ncc2Cl)s1`, the IC50 [1] is reported as 14 nM.

With `Clc1ccccc1Nc1nccc(-c2cc3ccccc3s2)n1` the residual activity [5] was 100%.

Compound `O=C(c1ccc(Nc2nccc(-c3ccc(Cl)s3)n2)cc1)N1CCC(N2CCCC2)CC1` has an IC50 [1] of 130 nM.

`O=C(c1ccc(Nc2ncc(F)c(-c3cc4ccccc4s3)n2)cc1)N1CCC(N2CCCC2)CC1` showed an EC50 (Plasmodium falciparum [2]) of 607 nM, a cell viability remaining (HepG2) of 79% and an IC50 [1] of 66 nM.

Work on `O=C(c1ccc(Nc2nccc(-c3ccco3)n2)cc1)N1CCC(N2CCCC2)CC1` yielded an IC50 [1] of 768 nM.

With `Clc1cccc(Nc2nccc(-c3cc4ccccc4s3)n2)c1` the residual activity [5] was 89%.

`O=C(NCCCN1CCOCC1)c1ccc(Nc2nccc(-c3cc4ccccc4s3)n2)cc1` showed an IC50 [1] of 156 nM.

Compound `N#Cc1cnc(Nc2ccc(C(=O)N3CCC(N4CCCC4)CC3)cc2)nc1-c1cc2ccccc2s1` has an EC50 (Plasmodium falciparum [2]) of 322 nM, a cell viability remaining (HepG2) of 84% and an IC50 [1] of 77 nM.

`O=C(c1ccc(Nc2nccc(-c3cc4ccccc4s3)n2)cc1)N1CCC(N2CCCCC2)CC1` showed an IC50 [1] of 115 nM.

For `O=C(c1ccc(Nc2nccc(-c3ccc(Cl)c(Cl)c3)n2)cc1)N1CCC(N2CCCC2)CC1`, the IC50 [1] was 382 nM.

`CCCN(C)C1CCN(C(=O)c2ccc(Nc3nccc(-c4cc5ccccc5s4)n3)cc2)CC1` gave an IC50 [1] of 181 nM.

For `Clc1ccc(Nc2nccc(-c3cc4ccccc4s3)n2)cc1`, the residual activity (Plasmodium falciparum [4]) was 92% and the residual activity [5] was 89%.

For `COc1ccccc1Nc1nccc(-c2cc3ccccc3s2)n1`, the residual activity [5] was 100%.

Compound `O=C(c1ccc(Nc2nccc(-c3cc4ccccc4s3)n2)cc1)N1CCC(N2CCCC2)CC1` has a Kinetic_solubility [6] of 19.4 µg/mL, an EC50 (Plasmodium falciparum [2]) of 280 nM and a cell viability remaining (HepG2) of 103%. The IC50 [1] was 460 nM.

With `O=C(c1ccc(Nc2nccc(-c3cc4ccccc4s3)n2)cc1)N1CCC(N2CC[C@@H](O)C2)CC1` the IC50 [1] was 243 nM.

In the case of `O=C(O)c1ccc(Nc2nccc(-c3cc4ccccc4s3)n2)cc1`, the residual activity [5] is reported as 33%.

With `COc1ccc(Nc2nccc(-c3cc4ccccc4s3)n2)cc1` the residual activity (Plasmodium falciparum [4]) was 88% and the residual activity [5] was 97%.

`Cc1cnc(Nc2ccc(C(=O)N3CCC(N4CCCC4)CC3)cc2)nc1-c1cc2ccccc2s1` showed an EC50 (Plasmodium falciparum [2]) of 760 nM, a cell viability remaining (HepG2) of 66% and an IC50 [1] of 45 nM.

Compound `O=C(c1ccc(Nc2ncc(Cl)c(-c3cc4ccccc4s3)n2)cc1)N1CCC(N2CCCC2)CC1` has an EC50 (Plasmodium falciparum [2]) of 991 nM, a cell viability remaining (HepG2) of 61% and an IC50 [1] of 19 nM.

With `O=C(c1ccc(Nc2nccc(-c3cc4ccccc4o3)n2)cc1)N1CCC(N2CCCC2)CC1` the IC50 [1] was 317 nM.

Compound `CN(C)CCCNC(=O)c1ccc(Nc2nccc(-c3cc4ccccc4s3)n2)cc1` has an IC50 [1] of 319 nM.

With `Cc1cnc(Nc2ccc(C(=O)NCCCN3CCOCC3)cc2)nc1-c1ccc(Cl)s1` the IC50 [1] was 12 nM.

For `O=C(c1ccc(Nc2nccc(-c3ccc(COCC(F)(F)F)s3)n2)cc1)N1CCC(N2CCCC2)CC1`, the EC50 (Plasmodium falciparum [2]) was 810 nM, the cell viability remaining (HepG2) was 87% and the IC50 [1] was 292 nM.

`O=C(c1ccc(Nc2nccc(-c3cc4ccccc4s3)n2)cc1)N1CCC(N2CC[C@H](O)C2)CC1` gave an IC50 [1] of 264 nM.

`Cc1ccc(-c2ccnc(Nc3ccc(C(=O)N4CCC(N5CCCC5)CC4)cc3)n2)s1` gave an IC50 [1] of 222 nM.

Work on `O=C(c1ccc(Nc2nccc(-c3nccs3)n2)cc1)N1CCC(N2CCCC2)CC1` yielded an IC50 [1] of 182 nM.

With `O=C(c1ccc(Nc2ncc(Br)c(-c3cc4ccccc4s3)n2)cc1)N1CCC(N2CCCC2)CC1` the EC50 (Plasmodium falciparum [2]) was 300 nM, the cell viability remaining (HepG2) was 47% and the IC50 [1] was 57 nM.

`c1ccc2sc(-c3ccnc(Nc4ccc(CN5CCC(N6CCCC6)CC5)cc4)n3)cc2c1` gave an EC50 (Plasmodium falciparum [2]) of 60 nM, a cell viability remaining (HepG2) of 97% and an IC50 [1] of 173 nM.

`O=C(c1ccc(Nc2nccc(-c3ccccc3)n2)cc1)N1CCC(N2CCCC2)CC1` showed an IC50 [1] of 329 nM.

For `O=C(c1ccc(Nc2ncc(C3CC3)c(-c3cc4ccccc4s3)n2)cc1)N1CCC(N2CCCC2)CC1`, the EC50 (Plasmodium falciparum [2]) was 646 nM, the cell viability remaining (HepG2) was 55% and the IC50 [1] was 114 nM.

In the case of `O=C(c1ccc(Nc2nccc(-c3cccs3)n2)cc1)N1CCC(N2CCCC2)CC1`, the IC50 [1] is reported as 236 nM.

In the case of `CS(=O)(=O)CCCNC(=O)c1ccc(Nc2nccc(-c3cc4ccccc4s3)n2)cc1`, the IC50 [1] is reported as 215 nM.

`O=C(c1ccc(Nc2ncc(Cl)c(-c3ccc(Cl)s3)n2)cc1)N1CCC(N2CCCC2)CC1` showed an EC50 (Plasmodium falciparum [2]) of 552 nM, a cell viability remaining (HepG2) of 34% and an IC50 [1] of 11 nM.

In the case of `CN1CCN(C(=O)c2ccc(Nc3nccc(-c4cc5ccccc5s4)n3)cc2)CC1`, the IC50 [1] is reported as 339 nM.

`COc1cccc(Nc2nccc(-c3cc4ccccc4s3)n2)c1` showed a residual activity [5] of 97%.

For `O=C(NCCCN1CCOCC1)c1ccc(Nc2ncc(Cl)c(-c3ccc(Cl)s3)n2)cc1`, the EC50 (Plasmodium falciparum [2]) was 1400 nM, the cell viability remaining (HepG2) was 65% and the IC50 [1] was 8 nM.

For `Cc1cn2c(-c3ccnc(NCC4CC4)n3)c(-c3ccc(F)c(NS(C)(=O)=O)c3)nc2cc1CN(C)C`, the IC50 [7] was 2.1 nM.

Compound `CN1CCN(CCCNC(=O)c2ccc(Nc3nccc(-c4cc5ccccc5s4)n3)cc2)CC1` has an IC50 [1] of 153 nM.

Compound `CN(C)C1CCN(C(=O)c2ccc(Nc3nccc(-c4cc5ccccc5s4)n3)cc2)CC1` has an IC50 [1] of 216 nM.

Compound `O=C(c1ccc(Nc2nccc(-c3ccc(CO)s3)n2)cc1)N1CCC(N2CCCC2)CC1` has an IC50 [1] of 563 nM.
